The text below walks through data of ChEMBL document CHEMBL4400560, “Discovery and optimization of novel piperazines as potent inhibitors of fatty acid synthase (FASN)” (Bioorg Med Chem Lett, 2019).

The structures appear in SMILES notation.

Test [1] is described as follows: Inhibition of thioesterase (unknown origin). Also noted: species or system Homo sapiens.
Test [2] is described as follows: Inhibition of ketoreductase (unknown origin). Also noted: species or system Homo sapiens.
The nature of test [3]: Inhibition of dehydratase (unknown origin). The arrangement: species or system Homo sapiens.
The nature of test [4]: Inhibition of enoyl reductase (unknown origin). The arrangement: species or system Homo sapiens.
Another test concerns the target Fatty acid synthase (Homo sapiens, UniProt P49327). Put plainly: Inhibition of full length recombinant human FASN using acetyl-CoA/malonyl-CoA as substrate preincubated for 60 mins followed by substrate addition and measured after 90 mins in presence of NADPH. Summed up:
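Full-length recombinant human FASN. CoA released is detected as a fluorescent conjugate with the coumarin maleimide CPM. IC50 is the mean of at least two separate runs.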

Sequence of Fatty acid synthase (P49327 whole entry): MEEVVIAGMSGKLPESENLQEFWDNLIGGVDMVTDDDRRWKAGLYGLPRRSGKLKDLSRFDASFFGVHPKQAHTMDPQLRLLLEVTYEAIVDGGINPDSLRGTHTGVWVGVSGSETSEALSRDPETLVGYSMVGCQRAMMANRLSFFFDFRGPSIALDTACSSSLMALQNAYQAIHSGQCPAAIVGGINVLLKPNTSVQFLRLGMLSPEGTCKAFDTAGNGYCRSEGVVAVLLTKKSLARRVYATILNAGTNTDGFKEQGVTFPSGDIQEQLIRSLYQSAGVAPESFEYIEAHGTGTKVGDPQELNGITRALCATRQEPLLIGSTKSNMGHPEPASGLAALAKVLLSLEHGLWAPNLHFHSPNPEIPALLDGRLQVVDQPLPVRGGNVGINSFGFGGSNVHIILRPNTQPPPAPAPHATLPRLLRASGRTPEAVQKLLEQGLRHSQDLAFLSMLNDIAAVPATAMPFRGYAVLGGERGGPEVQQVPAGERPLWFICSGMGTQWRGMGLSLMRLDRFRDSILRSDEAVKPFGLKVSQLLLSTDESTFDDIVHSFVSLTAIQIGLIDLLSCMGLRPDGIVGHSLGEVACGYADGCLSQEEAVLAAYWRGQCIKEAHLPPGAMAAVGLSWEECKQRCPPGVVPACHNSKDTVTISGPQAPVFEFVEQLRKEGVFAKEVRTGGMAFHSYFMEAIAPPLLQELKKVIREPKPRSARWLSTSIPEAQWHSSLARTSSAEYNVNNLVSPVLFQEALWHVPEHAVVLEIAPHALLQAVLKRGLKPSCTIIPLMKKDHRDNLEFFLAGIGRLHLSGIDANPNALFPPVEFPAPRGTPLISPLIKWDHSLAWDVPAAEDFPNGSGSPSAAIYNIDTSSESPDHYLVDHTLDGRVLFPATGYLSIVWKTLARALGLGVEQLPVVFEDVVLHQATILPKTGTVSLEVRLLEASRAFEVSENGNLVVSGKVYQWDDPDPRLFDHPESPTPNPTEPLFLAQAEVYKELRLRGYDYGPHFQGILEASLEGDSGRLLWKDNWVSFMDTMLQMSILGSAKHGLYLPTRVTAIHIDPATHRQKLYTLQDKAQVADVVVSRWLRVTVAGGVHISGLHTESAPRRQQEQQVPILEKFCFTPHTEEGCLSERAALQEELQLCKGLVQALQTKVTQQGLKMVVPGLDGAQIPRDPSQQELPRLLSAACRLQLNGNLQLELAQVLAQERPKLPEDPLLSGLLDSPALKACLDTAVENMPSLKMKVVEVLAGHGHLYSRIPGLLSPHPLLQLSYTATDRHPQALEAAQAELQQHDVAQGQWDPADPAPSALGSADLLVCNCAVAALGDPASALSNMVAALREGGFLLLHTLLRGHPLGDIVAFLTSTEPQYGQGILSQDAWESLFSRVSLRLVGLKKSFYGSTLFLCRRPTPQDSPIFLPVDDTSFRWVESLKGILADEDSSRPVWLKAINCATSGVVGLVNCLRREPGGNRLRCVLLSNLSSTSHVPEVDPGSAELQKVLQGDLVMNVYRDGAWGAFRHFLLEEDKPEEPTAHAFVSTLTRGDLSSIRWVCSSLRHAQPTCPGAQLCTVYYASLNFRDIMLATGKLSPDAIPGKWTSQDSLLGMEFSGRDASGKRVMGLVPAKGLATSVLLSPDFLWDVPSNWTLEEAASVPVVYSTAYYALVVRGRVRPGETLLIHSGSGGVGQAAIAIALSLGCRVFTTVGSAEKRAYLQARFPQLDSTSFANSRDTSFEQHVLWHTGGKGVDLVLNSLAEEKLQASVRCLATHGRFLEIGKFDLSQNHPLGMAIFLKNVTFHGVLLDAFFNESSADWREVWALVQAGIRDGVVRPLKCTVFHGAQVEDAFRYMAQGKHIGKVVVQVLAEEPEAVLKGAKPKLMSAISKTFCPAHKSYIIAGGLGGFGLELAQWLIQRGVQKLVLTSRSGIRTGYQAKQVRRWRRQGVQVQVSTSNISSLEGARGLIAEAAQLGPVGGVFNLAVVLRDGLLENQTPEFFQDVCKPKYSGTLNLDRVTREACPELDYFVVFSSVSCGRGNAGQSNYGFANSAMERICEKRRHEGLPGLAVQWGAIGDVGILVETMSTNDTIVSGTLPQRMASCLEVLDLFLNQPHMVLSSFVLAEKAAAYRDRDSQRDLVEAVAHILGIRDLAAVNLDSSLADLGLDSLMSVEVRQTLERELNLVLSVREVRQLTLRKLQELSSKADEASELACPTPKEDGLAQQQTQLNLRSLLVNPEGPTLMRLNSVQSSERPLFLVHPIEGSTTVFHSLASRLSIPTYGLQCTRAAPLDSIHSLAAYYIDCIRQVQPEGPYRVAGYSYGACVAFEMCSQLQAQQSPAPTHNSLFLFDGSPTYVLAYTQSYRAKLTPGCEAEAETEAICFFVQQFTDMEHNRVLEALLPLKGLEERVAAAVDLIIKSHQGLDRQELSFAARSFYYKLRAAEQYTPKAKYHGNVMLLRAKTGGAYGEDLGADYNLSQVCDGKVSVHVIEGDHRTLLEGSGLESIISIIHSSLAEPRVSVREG

Turning to `O=C(c1ccc(-c2ccccc2)cc1)N1CCN(C(=O)C2CCCO2)CC1` (racemic), the IC50 (usually the concentration at which inhibition is half-maximal) in test [1] is greater than 50 µM; in test [2], 1800 nM; in test [3], greater than 50 µM; in test [4], greater than 50 µM; on Fatty acid synthase it was 1140 nM.
